Data set [1] deals with T1, HCMV A143T/A144T protease mutant (Human cytomegalovirus, UniProt P16753, A143T/A144T).
T1 sequence (P16753 1-256 A143T/A144T limits assumed): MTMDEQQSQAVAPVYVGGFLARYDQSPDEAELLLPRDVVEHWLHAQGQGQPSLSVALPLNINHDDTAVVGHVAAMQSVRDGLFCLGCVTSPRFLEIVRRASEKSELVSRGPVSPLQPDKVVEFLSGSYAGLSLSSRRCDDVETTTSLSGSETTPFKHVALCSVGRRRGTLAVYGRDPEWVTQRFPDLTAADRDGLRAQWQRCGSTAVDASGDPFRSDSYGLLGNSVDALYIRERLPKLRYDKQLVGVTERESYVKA
The data set is described as follows: Esterase activity toward p-nitrophenol. Format: biochemical. The following applies: for hydrolysis by HCMV protease (in words): up to 10 min at 30 °C. In short, it runs like this: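 Catalytic-domain His-tagged A143T/A144T mutant, expressed in E. coli BL21(DE3) and Ni-NTA purified, 10 μg/mL, preincubated 3 min in 100 mM phosphate pH 7.4 with 0.5 M Na2SO4 and 10% glycerol. Boc-Xaa-ONp (50 μM) then added at 30 °C for up to 10 min. p-Nitrophenol release read at 405 nm every 30 s. Boc-Ala-ONp kinetics run in 50 mM Tris pH 7.4.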

The nature of data set [2]: Solubility of the model ester. The class given is physicochemical.
In another data set the test system is HCMV protease. The following applies: substrate hydrolysis, literature data; cited from earlier work.
The mark [3] stands for this setting: substrate hydrolysis, 10 μg/mL protease, 50 mM Tris buffer (pH 7.4).

The values that follow come from publication PMC3616455 (Molecular Pharmaceutics, 2013).

Residues, ends and D or L forms follow the SMILES beside them.

For orientation: Km means the concentration of substrate that gives half-maximal velocity.

Consider `C[C@H](NC(=O)OC(C)(C)C)C(=O)Oc1ccc([N+](=O)[O-])cc1` [Boc-L-Ala-ONp], for which the “specific activity relative to Boc-L-Gly-ONp and Boc-L-Phe-ONp (higher)” value in data set [1] (50 μM ester, 10 μg/mL protease) is given as approximately 5 fold. In addition, the specific activity in data set [1] (50 μM ester, 10 μg/mL protease, 30 °C) was 190 nmol/min/mg protein. In addition, in data set [1] (comparison of Km values), the “affinity relative to N-Ac-Tbg-Tbg-Asn(NMe2)-Ala-AMC (less)” value was “about 10 fold”. Further, in data set [1] (comparison of kcat values), the “turnover rate (kcat) relative to the peptide compound (faster)” value was 10 fold. In data set [1] (setting [3]), the Km came out at 163 µM and the kcat amounted to 0.397 s^–1. Besides, the “solubility (in words)” value in data set [2] is reported as “low solubility”.

As for `CC(C)(C)OC(=O)N[C@@H](CCC(N)=O)C(=O)Oc1ccc([N+](=O)[O-])cc1` [Boc-L-Gln-ONp], the “hydrolysis by HCMV protease (in words)” value in data set [1] (50 μM ester, 10 μg/mL protease) is reported as “not hydrolyzed”.

`CC(C)(C)OC(=O)NCC(=O)NCC(=O)Oc1ccc([N+](=O)[O-])cc1` [Boc-L-Gly-L-Gly-ONp] (HELM PEPTIDE1{[CC(C)(C)OC(=O)[*:2]].G.G.[O=[N+]([O-])c1ccc(O[*:1])cc1]}$$$$V2.0): the “hydrolysis by HCMV protease (in words)” value in data set [1] (50 μM ester, 10 μg/mL protease) is “slower than that of Boc-L-Gly-ONp”.

For the compound `CCC(C)C(NC(=O)OC(C)(C)C)C(=O)Oc1ccc([N+](=O)[O-])cc1` [Boc-L-Ile-ONp], in data set [1] (50 μM ester, 10 μg/mL protease), the “hydrolysis by HCMV protease (in words)” value is reported as “not hydrolyzed”.

In the case of `CC(C)CC(NC(=O)OC(C)(C)C)C(=O)Oc1ccc([N+](=O)[O-])cc1` [Boc-L-Leu-ONp], the “hydrolysis by HCMV protease (in words)” value in data set [1] (50 μM ester, 10 μg/mL protease) is recorded as “not hydrolyzed”.

Take `CC(C)[C@H](NC(=O)OC(C)(C)C)C(=O)Oc1ccc([N+](=O)[O-])cc1` [Boc-L-Val-ONp]: in data set [1] (50 μM ester, 10 μg/mL protease), the “hydrolysis by HCMV protease (in words)” value is reported as “not hydrolyzed”.

For the compound N-Ac-Tbg-Tbg-Asn(NMe2)-Ala-AMC, in the data set on HCMV protease, the Km was 13.2 µM and the kcat was 0.035 ^b s^–1.
